≈ marks a conversion by molar mass, not a printed value.
Experiments:
Assay type in all cases: functional
Candida tropicalis [1] = assay: Tested for minimum inhibitory concentration against Candida tropicalis 43 (C.t) at pH of 6.5.
Summary of the method: (§1)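 Broth microdilution in malt extract broth, initial pH 4.5 or 6.5, with 1×10^3 CFU per 0.2 mL well of thawed stored cultures. Compound stocks were made in 5% DMSO/0.2% Tween 80 and diluted to final 0.05–100 μg/mL. Plates were incubated 48 h at 30 °C and read macroscopically. MIC was the lowest concentration with no detectable growth. Vehicle-only wells served as controls.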

[2] = tested on: Meyerozyma guilliermondii; assay: Tested for minimum inhibitory concentration against Candida guilliermondii 80 (C.g) at pH of 6.5.; summary of the method: as §1
Candida tropicalis [3] = assay: Tested for minimum inhibitory concentration against Candida tropicalis 43 (C.t) at pH of 4.5.; summary of the method: as §1
[4] = tested on: Meyerozyma guilliermondii; assay: Tested for minimum inhibitory concentration against Candida guilliermondii 80 (C.g) at pH of 4.5.; summary of the method: as §1
Pichia kudriavzevii [5] = assay: Tested for minimum inhibitory concentration against Candida krusei 132 (C.k) at pH of 4.5.; summary of the method: as §1
Candida albicans [6] = assay: Tested for minimum inhibitory concentration against Candida albicans 124 (Candida albicans) at pH of 4.5.; summary of the method: as §1
Pichia kudriavzevii [7] = assay: Tested for minimum inhibitory concentration against Candida krusei 132 (C.k) at pH of 6.5.; summary of the method: as §1
Candida albicans [8] = assay: Tested for minimum inhibitory concentration against Candida albicans 124 (Candida albicans) at pH of 6.5.; summary of the method: as §1
Candida albicans [9] = assay: Tested for minimum inhibitory concentration against Candida albicans 124 at pH of 6.5.; summary of the method: as §1
Candida tropicalis [10] = assay: Tested for minimum inhibitory concentration against Candida tropicalis 43 at pH of 6.5.; summary of the method: as §1
[11] = tested on: Meyerozyma guilliermondii; assay: Tested for minimum inhibitory concentration against Candida guilliermondii 80 at pH of 6.5.; summary of the method: as §1
[12] = tested on: Meyerozyma guilliermondii; assay: Tested for minimum inhibitory concentration against Candida guilliermondii 80 at pH of 4.5.; summary of the method: as §1
Candida tropicalis [13] = assay: Tested for minimum inhibitory concentration against Candida tropicalis 43 at pH of 4.5.; summary of the method: as §1
Pichia kudriavzevii [14] = assay: Tested for minimum inhibitory concentration against Candida krusei 132 at pH of 4.5.; summary of the method: as §1
Pichia kudriavzevii [15] = assay: Tested for minimum inhibitory concentration against Candida krusei 132 at pH of 6.5.; summary of the method: as §1
Candida albicans [16] = assay: Tested for minimum inhibitory concentration against Candida albicans 124 at pH of 4.5.; summary of the method: as §1

| Compound | MIC (Candida tropicalis [1]) | MIC [2] | MIC (Candida tropicalis [3]) | MIC [4] | MIC (Pichia kudriavzevii [5]) | MIC (Candida albicans [6]) | MIC (Pichia kudriavzevii [7]) | MIC (Candida albicans [8]) | MIC (Candida albicans [9]) | MIC (Candida tropicalis [10]) | MIC [11] | MIC [12] | MIC (Candida tropicalis [13]) | MIC (Pichia kudriavzevii [14]) | MIC (Pichia kudriavzevii [15]) | MIC (Candida albicans [16]) |
| --- | --- | --- | --- | --- | --- | --- | --- | --- | --- | --- | --- | --- | --- | --- | --- | --- |
| CC[C@@H](C)[C@H]1C(=O)NCC(=O)N(C)[C@@H](C(C)C)C(=O)N[C@@H](Cc2ccc(OCc3ccc(Cl)cc3)cc2)C(=O)O[C@H](C)C(=O)N2CCCC[C@H]2C(=O)N(C)[C@@H](C(C)C)C(=O)N[C@@H](C(C)C)C(=O)N(C)[C@@H](CC(=O)O)C(=O)N(C)[C@@H]([C@@H](C)CC)C(=O)N1C | > 100 µg/mL | > 100 µg/mL | > 100 µg/mL | > 100 µg/mL | > 100 µg/mL | 100 µg/mL (≈ 80.8 µM) | > 100 µg/mL | > 100 µg/mL |  |  |  |  |  |  |  |  |
| CC[C@@H](C)[C@H]1C(=O)NCC(=O)N(C)[C@@H](C(C)C)C(=O)N[C@@H](Cc2ccc(OCc3ccccc3)cc2)C(=O)O[C@H](C)C(=O)N2CCCC[C@H]2C(=O)N(C)[C@@H](C(C)C)C(=O)N[C@@H](C(C)C)C(=O)N(C)[C@@H](CC(=O)O)C(=O)N(C)[C@@H]([C@@H](C)CC)C(=O)N1C | > 100 µg/mL | > 100 µg/mL | > 100 µg/mL | > 100 µg/mL | > 100 µg/mL | 50 µg/mL (≈ 41.6 µM) | > 100 µg/mL | > 100 µg/mL |  |  |  |  |  |  |  |  |
| CC[C@@H](C)[C@H]1C(=O)NCC(=O)N(C)[C@@H](C(C)C)C(=O)N[C@@H](Cc2ccc(OC/C=C(\C)CCC=C(C)C)cc2)C(=O)O[C@H](C)C(=O)N2CCCC[C@H]2C(=O)N(C)[C@@H](C(C)C)C(=O)N[C@@H](C(C)C)C(=O)N(C)[C@@H](CC(=O)O)C(=O)N(C)[C@@H]([C@@H](C)CC)C(=O)N1C |  |  |  |  |  |  |  |  | > 100 µg/mL | > 100 µg/mL | > 100 µg/mL | > 100 µg/mL | > 100 µg/mL | > 100 µg/mL | > 100 µg/mL | > 100 µg/mL |

More lines, now with the values ahead:

| MIC (Candida tropicalis [1]) | MIC [2] | MIC (Candida tropicalis [3]) | MIC [4] | MIC (Pichia kudriavzevii [5]) | MIC (Candida albicans [6]) | MIC (Pichia kudriavzevii [7]) | MIC (Candida albicans [8]) | MIC (Candida albicans [9]) | MIC (Candida tropicalis [10]) | MIC [11] | MIC [12] | MIC (Candida tropicalis [13]) | MIC (Pichia kudriavzevii [14]) | MIC (Pichia kudriavzevii [15]) | MIC (Candida albicans [16]) | Compound |
| --- | --- | --- | --- | --- | --- | --- | --- | --- | --- | --- | --- | --- | --- | --- | --- | --- |
| > 100 µg/mL | > 100 µg/mL | > 100 µg/mL | > 100 µg/mL | > 100 µg/mL | > 100 µg/mL | > 100 µg/mL | > 100 µg/mL |  |  |  |  |  |  |  |  | CC[C@@H](C)[C@H]1C(=O)NCC(=O)N(C)[C@@H](C(C)C)C(=O)N[C@@H](Cc2ccc(OC)cc2)C(=O)O[C@H](C)C(=O)N2CCCC[C@H]2C(=O)N(C)[C@@H](C(C)C)C(=O)N[C@@H](C(C)C)C(=O)N(C)[C@@H](CCOC(=O)CCC(=O)O)C(=O)N(C)[C@@H]([C@@H](C)CC)C(=O)N1C |
| > 100 µg/mL | > 100 µg/mL | > 100 µg/mL | > 100 µg/mL | > 100 µg/mL | > 100 µg/mL | > 100 µg/mL | > 100 µg/mL |  |  |  |  |  |  |  |  | CC[C@@H](C)[C@H]1C(=O)NCC(=O)N(C)[C@@H](C(C)C)C(=O)N[C@@H](Cc2ccc(OC)cc2)C(=O)O[C@H](C)C(=O)N2CCCC[C@H]2C(=O)N(C)[C@@H](C(C)C)C(=O)N[C@@H](C(C)C)C(=O)N(C)[C@@H](CCO)C(=O)N(C)[C@@H]([C@@H](C)CC)C(=O)N1C |

Reference: ChEMBL document CHEMBL1127799, “Derivatives of a novel cyclopeptolide. 1. Synthesis, antifungal activity, and structure-activity relationships” (1994)
